Experimental data pooled from the literature.
Compare with care: the assays were run in different laboratories.
Target: Muscarinic acetylcholine receptor M2 (CHRM2, Homo sapiens, UniProt P08172)
Concentration: 10 µM
One construct used (P08172 1-466): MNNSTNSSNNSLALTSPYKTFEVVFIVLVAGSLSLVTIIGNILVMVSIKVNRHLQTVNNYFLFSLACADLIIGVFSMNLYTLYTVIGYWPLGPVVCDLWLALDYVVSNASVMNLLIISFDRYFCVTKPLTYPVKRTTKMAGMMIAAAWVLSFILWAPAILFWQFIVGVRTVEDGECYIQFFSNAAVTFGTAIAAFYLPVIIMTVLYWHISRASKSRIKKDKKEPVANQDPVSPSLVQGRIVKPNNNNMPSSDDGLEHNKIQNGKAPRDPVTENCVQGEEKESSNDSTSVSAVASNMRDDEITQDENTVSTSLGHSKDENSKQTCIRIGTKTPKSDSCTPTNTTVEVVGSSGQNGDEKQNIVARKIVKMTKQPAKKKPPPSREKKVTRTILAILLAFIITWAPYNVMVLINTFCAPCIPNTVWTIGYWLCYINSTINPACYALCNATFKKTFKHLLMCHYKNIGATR

SMILES	effect on	technique	inhibition [%]
COc1cc(NC(C)=O)c(Cl)cc1C(=O)Nc1nccs1	cell-free assay		-25.3
O=C(NNS(=O)(=O)c1ccccc1F)c1cc(F)cc(-c2ccccn2)c1	cell-free assay		15.9
O=C1N=C(N2CCCCN2)S/C1=C\c1ccc(F)cc1O	ligand displacement	radioligand	< 10
CCCNc1nc2ccccc2n1Cc1ccc(Cl)cc1	ligand displacement		13.7
CCN(CC)c1ccc(C2Nc3ccc(C(=O)c4ccccc4)cc3NC3=C2C(=O)CC(C)(C)C3)cc1 (centres unmarked)	ligand displacement	radioligand	-1
N#Cc1cc(Cn2c(N3CCCC3)nc3ccccc32)ccc1F	ligand displacement		7.75
CC1CCN(c2ccnc(NCc3cn(C)cn3)n2)CC1	ligand displacement		7.21
CCN(Cc1ccccc1C(F)(F)F)C(=O)C1CCN(S(=O)(=O)c2ccc3[nH]ncc3c2)CC1	ligand displacement	radioligand	1
O=C(c1ccc(Cl)cc1)N(Cc1ccccc1)C1CCCCC1	cell-free assay		38.2
O=C(Nc1ccc(S(=O)(=O)N2CCC(Cl)CC2)cc1)c1ccc([N+](=O)[O-])o1	ligand displacement	radioligand	10
Ic1cccc2cnccc12	ligand displacement	radioligand	0
